Published values collected from several papers.
Lines come from different studies, so protocols differ.

| Compound | cell line | assay | conditions | quantity | result |
| --- | --- | --- | --- | --- | --- |
| COc1cccc(CCNCc2c(N)nc(N)nc2C2CC2)c1 | Vero | cell growth or viability, SRB |  | IC50 | 7.2 µM |
| CC1=C(O)C(=O)C=C2C1=CC=C1[C@@]2(C)CC[C@@]2(C)[C@@H]3C[C@](C)(C(=O)O)CC[C@]3(C)CC[C@]12C | SMMC-7721 | cell growth or viability, MTT | 20 µM | inhibition | 70.6% |
| COc1cc([C@@H]2c3cc4c(cc3[C@H](O)[C@H]3COC(=O)[C@H]23)OCO4)cc(OC)c1OC | NCI-H1299 | cell growth or viability, MTT | 72 h | EC50 | 0.003 µM |
| C[S+]([O-])CCCCN=C=S (centres unmarked) | RAW264.7 | NO release, inhibitor, Griess | 10 µM, LPS-stimulated | inhibition | 91.6% |
| Nc1nc(N)c(CNCCc2ccc(Cl)cc2)c(C2CC2)n1 | Vero | cell growth or viability, SRB |  | IC50 | 70 µM |
| O=C1OC[C@H](Cc2cccc(O)c2)[C@H]1Cc1cccc(O)c1 | SPCA1 | cell growth or viability, MTT |  | IC50 | 42.2 µM |
| O=C(CC(=O)c1ccccc1)c1ccccc1 | HL-60 | cell growth or viability, resazurin | 72 h, dark | IC50 | 15.5 µM |
| COc1cccc2c1C(=O)c1c(O)c3c(c(O)c1C2=O)C[C@@](O)(C(=O)CO)C[C@@H]3O[C@H]1C[C@H](N)[C@H](O)[C@H](C)O1 | SPCA1 | cell growth or viability, MTT |  | IC50 | 30 µM |
| COc1c(O)cc2oc3cc(O)c(CC=C(C)C)c(O)c3c(=O)c2c1CC=C(C)C | 22Rv1 | cell growth or viability | 48 h | IC50 | 19.5 µM |
| COc1cc(O)c(C(=O)/C=C/c2ccc(O)cc2)c(OC)c1 | SPCA1 | cell growth or viability, MTT |  | IC50 | 25 µM |
| COC(=O)[C@@H](N)CCCNC(N)=N[N+](=O)[O-] | RAW264.7 | NO release, inhibitor, Griess | 250 µM, LPS-stimulated | inhibition | 54% |
| Nc1nc(N)c(CNCCc2cccc(Cl)c2)c(C2CC2)n1 | Vero | cell growth or viability, SRB |  | IC50 | 76 µM |
| N.N.[Cl][Pt][Cl] | HL-60 | cell growth or viability, MTT | 48 h | IC50 | 1.17 µM |
| N.N.[Cl][Pt][Cl] | M109 | cell growth or viability, MTT |  | IC50 | 0.97 µM |
